Source: PubChem BioAssay (several laboratories)
NTR1 agonist – agonists of human NTR1, primary screen, imaging, U2OS cells, beta-arrestin-GFP, high content; Neurotensin receptor type 1 (Homo sapiens), P30989; NTR1-U2OS beta-arrestin-GFP spot imaging, agonist mode; activation, % at 20 µM; 0.17% of 330,000 active;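 active = activation at or above 40% of the spot to cytoplasm intensity ratio, with at least 20 cells analyzed; inconclusive = wells under 20 cells, flagged as cytotoxic or low count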;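 note: 0% = DMSO without peptide and 100% = 100 nM NTR1 peptide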
Target sequence (P30989 whole entry, looked up): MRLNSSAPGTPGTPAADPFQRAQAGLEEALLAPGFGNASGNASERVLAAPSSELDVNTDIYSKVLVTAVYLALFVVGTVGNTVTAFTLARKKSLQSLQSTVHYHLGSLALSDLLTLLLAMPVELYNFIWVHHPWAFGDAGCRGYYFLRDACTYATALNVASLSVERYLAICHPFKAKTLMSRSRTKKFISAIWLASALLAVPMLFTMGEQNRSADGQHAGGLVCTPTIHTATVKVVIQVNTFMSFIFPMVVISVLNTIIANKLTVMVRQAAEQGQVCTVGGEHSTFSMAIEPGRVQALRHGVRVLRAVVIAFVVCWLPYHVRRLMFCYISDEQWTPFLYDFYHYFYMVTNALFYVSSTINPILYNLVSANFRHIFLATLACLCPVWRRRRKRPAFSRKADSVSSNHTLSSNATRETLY
CXCR6 block – CXCR6 receptor inhibitors, primary screen, cell-based, beta-arrestin, luminescence, CHO-K1 PathHunter, 1536-well | AID 602244, 2012 | C-X-C chemokine receptor type 6 (Homo sapiens), O00574 | inhibition, % at 20 µM | 0.36% of 360,000 active; in the data active = inhibition above about 34%, passing the limit was not always enough;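 note: antagonist mode with CXCL16 agonist at 10 nM final; 0% = 10 nM CXCL16 with DMSO and 100% = unstimulated wells without agonist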
CCR6 antagonist – CCR6 receptor antagonists, primary screen, cell-based, CHO-K1, luminescence, beta-arrestin, uHTS; C-C chemokine receptor type 6 (Homo sapiens), P51684; inhibition, % at 20 µM; AID 493098, 2011; CHO-K1 CCR6 PathHunter beta-arrestin, CCL20-stimulated; 0.49% of 340,000 active;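 active = compounds whose inhibition of the agonist-driven luminescence signal at 20 µM reaches about 50%, limit read from the data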;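 note: cells stimulated with CCL20 at 14 nM final; plate controls were DMSO with CCL20 for no effect and DMSO without agonist for full effect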
APJ agonist – agonists of human apelin receptor APJ, primary screen, CHO-K1 cells, PathHunter beta-arrestin, luminescence. P35414. 0% DMSO wells, 100% apelin. activation, % at 20 µM. 0.11% of 330,000 active. AID 2520, 2010;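 active = activation more than six SD over the plate average, tested at 20 µM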;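 note: 0% = DMSO alone and 100% = apelin-13 at 10 nM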
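Assay system – PathHunter CHO-K1 APJ (AGTRL-1) beta-arrestin reporter cells · Compound – one dose, 20 µM compound, 1% DMSO · Timing – compound 90 min 25 °C, reagent 1 h · Measured by – luminescence from split beta-galactosidase complementation, Galacton Star/Emerald II substrate · Measure – beta-arrestin recruitment to APJ as agonist activity, luminescent signal · Benchmarks – DMSO vs Apelin-13 10 nM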
APJ antag – antagonists of human apelin receptor APJ, primary screen, CHO-K1 cells, beta-arrestin complementation, luminescence; AID 2521, 2010; 0.32% of 330,000 active; inhibition, % at 20 µM;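 active = inhibition above about 40% at 20 µM, limit read from the data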;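 note: cells challenged with 10 nM apelin-13 agonist together with compound; plate controls were apelin-13 plus DMSO wells for no effect and DMSO wells lacking apelin-13 for full effect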
HTR2A ag – mouse Htr2a agonists via beta-arrestin recruitment, primary screen, cell-based, luminescence | 5-hydroxytryptamine receptor 2A (Mus musculus), P35363 | CHO-K1 mHTR2A beta-arrestin complementation; percent of 30 µM serotonin response | activation, % at 7.6 µM | 0.66% of 360,000 active;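 active = activation above a run cutoff, the mean activation of all tested compounds plus 3 SD, cut at about 14% in these data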;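 note: 0% = plate median of compound wells and 100% = 30 µM serotonin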
NTR1 ag conf – NTR1 agonists, single-dose retest, confirmation, imaging, U2OS cells, beta-arrestin-GFP, single concentration; shares compounds with NTR1 agonist; NTR1-U2OS beta-arrestin-GFP translocation imaging; activation, % at 20 µM; 38% of 480 active; AID 504550, 2011;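 active = mean activation at 20 µM of at least 40%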;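 note: 0% = DMSO without peptide and 100% = 100 nM NTR1 peptide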
Starred values were filed as active, the others as inactive. Sampled rows, rich in hits. Any-hit rate of the full collection: about 1.5%.

Screening COc1ccc(C(=O)c2ccc(N3CCOCC3)c([N+](=O)[O-])c2)cc1 returned NTR1 agonist 2, CXCR6 block 5, CCR6 antagonist 10, APJ agonist -3, APJ antag -10 and HTR2A ag 1.
For CC(Cc1ccco1)NC(=O)c1ccc(C(F)(F)F)cc1 (centres undefined) the results were NTR1 agonist 0, CXCR6 block -7, CCR6 antagonist 18, APJ agonist -1, APJ antag 11 and HTR2A ag -5.
For Cc1ccc(S(=O)(=O)Oc2ccc3c(c2)O/C(=C\c2cccnc2)C3=O)cc1 the results were NTR1 agonist 43*, CXCR6 block 4, CCR6 antagonist 14, APJ agonist -2, APJ antag -19, HTR2A ag -1 and NTR1 ag conf 33.
For O=C(Nc1ccccc1N1CCCC1)c1ccccc1Cl the results were NTR1 agonist 2, CXCR6 block 2, CCR6 antagonist 15, APJ agonist -4, APJ antag 19 and HTR2A ag -4.
`O=C(Nc1cccc(S(=O)(=O)N2CCCCC2)c1)c1ccc2c(=O)n3c(nc2c1)CCCCC3` gave NTR1 agonist 43*, CXCR6 block -2, CCR6 antagonist 20, APJ agonist 2, APJ antag -16, HTR2A ag 1 and NTR1 ag conf 26.
COc1cccc(-c2cc(C(=O)Nc3ccc(N(C)C(C)=O)cc3)c3cc(Br)ccc3n2)c1 was read as NTR1 agonist 3, CXCR6 block 6, CCR6 antagonist 1, APJ agonist 6, APJ antag 6 and HTR2A ag 1.
`c1ccc(N2CCCCC2)c(Nc2nc3ccccc3n3cnnc23)c1` gave NTR1 agonist 40*, CXCR6 block -9, CCR6 antagonist -3, APJ agonist 1, APJ antag 8, HTR2A ag 1 and NTR1 ag conf 33.
For COc1ccc(C(NC(=O)C2CCN(Cc3ccc(Oc4ccccc4)cc3)CC2)c2ccccc2C)cn1 (centres undefined) the results were CXCR6 block 19 and HTR2A ag -10.
`CCCCNc1c(-c2cccc(-c3cc(C(C)=O)cs3)c2)nc2ccc(C)cn12` gave NTR1 agonist 41*, CXCR6 block -19, CCR6 antagonist 6, APJ agonist 12, APJ antag -67, HTR2A ag 10 and NTR1 ag conf 22.
`O=C1Nc2ccccc2/C1=N\N=C\C1=C(N2CCOCC2)C(=C\c2ccccc2)/CC1` gave NTR1 agonist 28, CXCR6 block 36, APJ agonist -9, APJ antag 8 and HTR2A ag -2.
Screening O=C(N/N=C/c1ccc([N+](=O)[O-])cc1)c1cccs1 returned NTR1 agonist 1, CXCR6 block -21, CCR6 antagonist 14, APJ agonist 7, APJ antag -29 and HTR2A ag -4.
Screening COc1ccc(CC(=O)Nc2cccc(-c3nnc(-c4cccc(C)c4)o3)c2)cc1OC returned NTR1 agonist 41*, CXCR6 block -8, CCR6 antagonist 0, APJ agonist 24*, APJ antag -22, HTR2A ag 8 and NTR1 ag conf 58*.
For COc1ccc(CNC(=O)CN2c3ccccc3S(=O)(=O)c3ccccc32)cc1 the results were NTR1 agonist 1, CXCR6 block -10, CCR6 antagonist 15, APJ agonist 0, APJ antag 8 and HTR2A ag -3.
`COC(=O)C1=C(C)N(Cc2ccccc2)C(=NCC(C)C)N[C@H]1c1cccc(C(F)(F)F)c1` gave NTR1 agonist 22, CXCR6 block -8, CCR6 antagonist 10, APJ agonist -2, APJ antag 34 and HTR2A ag -10.
